Measurements: ChEMBL document CHEMBL3526021, “NADPH-cytochrome P450 oxidoreductase: roles in physiology, pharmacology, and toxicology” (Drug Metab Dispos, 2013)

How the values were obtained:
in vivo [1] = settings: mouse, po, 2.5 mg/kg
[2] = Cmax in Por lox/lox wild type mouse at 2.5 mg/kg, po treated 10 days after 40 mg/kg, ip 3-methylcholanthrene administration by liquid chromatography-tandem mass spectrometry; type: ADME, organism-based; settings: in vivo
Method in brief: (§1)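 Adult male mice (n = 3): Por lox/lox wild type, or RCN (Por lox/lox plus Cre under CYP1A1 promoter). Pretreated i.p. in corn oil with either 3-MC 40 mg/kg as a single dose, or BNF 80 mg/kg daily for 4 days. After 10 days, oral dosing at 2.5 mg/kg. Serial tail-vein blood was analysed by LC-MS/MS for parent drug; mean ± SD.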

[3] = AUC (0 to infinity) in Por lox/lox wild type mouse at 2.5 mg/kg, po treated 10 days after 80 mg/kg, ip beta-naphthoflavone administration by liquid chromatography-tandem mass spectrometry; type: ADME, organism-based; settings: plasma
Method in brief: as §1

[4] = AUC (0 to last) in liver Por deleted-reductase conditional null mouse at 2.5 mg/kg, po treated 10 days after 40 mg/kg, ip 3-methylcholanthrene administration by liquid chromatography-tandem mass spectrometry; type: ADME, organism-based; settings: in vivo
Method in brief: as §1

[5] = AUC (0 to infinity) in liver and gut Por deleted-reductase conditional null mouse at 2.5 mg/kg, po treated 10 days after 80 mg/kg, ip beta-naphthoflavone administration by liquid chromatography-tandem mass spectrometry; type: ADME, organism-based; settings: in vivo
Method in brief: as §1

[6] = Cmax in liver Por deleted-reductase conditional null mouse at 2.5 mg/kg, po treated 10 days after 40 mg/kg, ip 3-methylcholanthrene administration by liquid chromatography-tandem mass spectrometry; type: ADME, organism-based; settings: in vivo
Method in brief: as §1

[7] = AUC (0 to last) in liver and gut Por deleted-reductase conditional null mouse at 2.5 mg/kg, po treated 10 days after 80 mg/kg, ip beta-naphthoflavone administration by liquid chromatography-tandem mass spectrometry; type: ADME, organism-based; settings: in vivo
Method in brief: as §1

in vivo [8] = settings: mouse, po, 2.5 mg/kg; remark: listed apart in the source
in vivo [9] = settings: mouse, po, 2.5 mg/kg; remark: listed apart in the source
[10] = AUC (0 to infinity) in liver Por deleted-reductase conditional null mouse at 2.5 mg/kg, po treated 10 days after 40 mg/kg, ip 3-methylcholanthrene administration by liquid chromatography-tandem mass spectrometry; type: ADME, organism-based; settings: in vivo
Method in brief: as §1

[11] = Clearance in Por lox/lox wild type mouse at 2.5 mg/kg, po treated 10 days after 80 mg/kg, ip beta-naphthoflavone administration by liquid chromatography-tandem mass spectrometry; type: ADME, organism-based; settings: in vivo
Method in brief: as §1

[12] = Cmax in liver and gut Por deleted-reductase conditional null mouse at 2.5 mg/kg, po treated 10 days after 80 mg/kg, ip beta-naphthoflavone administration by liquid chromatography-tandem mass spectrometry; type: ADME, organism-based; settings: in vivo
Method in brief: as §1

[13] = AUC (0 to last) in Por lox/lox wild type mouse at 2.5 mg/kg, po treated 10 days after 40 mg/kg, ip 3-methylcholanthrene administration by liquid chromatography-tandem mass spectrometry; type: ADME, organism-based; settings: plasma
Method in brief: as §1

[14] = Cmax in Por lox/lox wild type mouse at 2.5 mg/kg, po treated 10 days after 80 mg/kg, ip beta-naphthoflavone administration by liquid chromatography-tandem mass spectrometry; type: ADME, organism-based; settings: in vivo
Method in brief: as §1

[15] = Clearance in liver Por deleted-reductase conditional null mouse at 2.5 mg/kg, po treated 10 days after 40 mg/kg, ip 3-methylcholanthrene administration by liquid chromatography-tandem mass spectrometry; type: ADME, organism-based; settings: in vivo
Method in brief: as §1

in vivo [16] = settings: mouse, po, 2.5 mg/kg; remark: listed apart in the source
[17] = AUC (0 to last) in Por lox/lox wild type mouse at 2.5 mg/kg, po treated 10 days after 80 mg/kg, ip beta-naphthoflavone administration by liquid chromatography-tandem mass spectrometry; type: ADME, organism-based; settings: plasma
Method in brief: as §1

[18] = Clearance in liver and gut Por deleted-reductase conditional null mouse at 2.5 mg/kg, po treated 10 days after 80 mg/kg, ip beta-naphthoflavone administration by liquid chromatography-tandem mass spectrometry; type: ADME, organism-based; settings: in vivo
Method in brief: as §1

Mus musculus = test: AUC (0 to infinity) in Por lox/lox wild type mouse at 2.5 mg/kg, po treated 10 days after 40 mg/kg, ip 3-methylcholanthrene administration by liquid chromatography-tandem mass spectrometry; type: ADME, organism-based, Plasma; settings: in vivo, 240 h
Method in brief: as §1

Q: Which results are given for Cc1ncc2n1-c1ccc(Cl)cc1C(c1ccccc1F)=NC2 [MIDAZOLAM]?
A: half-life at 240 h (in vivo [1]): 1.9 h; Cmax [2]: 110 ng/mL; AUC(0-inf) [3]: 278 ng·h/mL; AUC(0-t) at 240 h [4]: 2100 ng·h/mL; AUC(0-inf) [5]: 5830 ng·h/mL; Cmax [6]: 900 ng/mL; AUC(0-t) at 240 h [7]: 5520 ng·h/mL; half-life at 240 h (in vivo [8]): 1.13 h; half-life at 240 h (in vivo [9]): 1.92 h; AUC(0-inf) [10]: 2250 ng·h/mL; CL/F [11]: 180 mL/min/kg; Cmax [12]: 2300 ng/mL; AUC(0-t) at 240 h [13]: 125 ng·h/mL; Cmax [14]: 140 ng/mL; CL/F [15]: 26.8 mL/min/kg; half-life at 240 h (in vivo [16]): 2.13 h; AUC(0-t) at 240 h [17]: 228 ng·h/mL; CL/F [18]: 9.3 mL/min/kg; AUC (Mus musculus): 8.7 µg·min/mL
